Hep lipid drop: inhibitors of hepatocyte lipid droplet formation, primary screen, imaging, high-throughput imaging, BODIPY stain; AID 1656, 2009; inhibition, % at 6.5 µM; AML12 mouse hepatocytes, oleate lipid droplets; 240,000 compounds, 0.4% hits;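 active = lipid droplet intensity inhibited by at least 50%, with more than 500 cells counted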
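Material – AML12 mouse liver cells · Also added – oleate loading, 100 µM · Compound dosing – 6.5 µM single-point dosing · Times – overnight treatment with compound plus oleate · Measured by – fluorescence imaging, 20x objective, two fields per well · Read-out – percent inhibition of filter-corrected integrated lipid droplet intensity per well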
Jurkat NFkB inh: inhibitors of induced NF-kB luciferase reporter, primary screen, TCR NF-kB activation inhibitor project, cell-based, luminescence, uHTS; inhibition, % at 4 µM; AID 435003, 2010; 330,000 compounds, 0.53% hits; Jurkat, PMA/ionomycin-induced NF-kB luciferase reporter; in the data active = inhibition above about 50%
iPSC survival up: enhancers of single-cell hiPSC survival, primary screen, ATPlite luminescence; 100% = ROCK inhibitor wells, 0% = DMSO; survival enhancement, % at 20 µM; 360,000 compounds, 0.044% hits; in the data active = survival enhancement above about 18%;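 also: cells exposed to compounds for 16 hours before the ATP read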
Gli-Sufu antag: Gli-Sufu pathway antagonists, primary screen, luciferase luminescence, Sufu-KO-LIGHT cells, uHTS; Sufu-KO-LIGHT fibroblasts, Gli luciferase reporter luminescence; inhibition, % at 5 µM; 340,000 compounds, 0.74% hits; AID 588413, 2011;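 active = inhibition above about 55%, limit read from the data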
TAG inh: inhibitors of triacylglycerol accumulation, primary screen, cell-based, uHTS, fluorescence, H9c2; H9c2 cells, Nile Red lipid (TAG) fluorescence; cells loaded with 200 µM oleic acid; inhibition, % at 12.5 µM; 230,000 compounds, 0.66% hits; AID 651582, 2012;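 active = pattern-corrected inhibition of lipid staining of at least 50% with the nuclear-stain viability signal not falling by more than 50%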
697 NFkB inh: inhibitors of PMA/ionomycin-induced NF-kB reporter, 697 cells, primary screen, B-cell NF-kB inhibitor project, cell-based, luminescence, uHTS. 697 B-cell NF-kB luciferase reporter, 16 h. inhibition, % at 4 µM. 330,000 compounds, 0.33% hits; in the data active = inhibition above about 35%
Hep lipid conf: hepatocyte lipid droplet accumulation inhibitors, confirmation, imaging, AML12 mouse hepatocytes, single concentration, high-content | inhibition, % at 5.2 µM | shares compounds with Hep lipid drop | BODIPY lipid droplet imaging; droplets induced with 100 µM oleic acid | 870 compounds, 65% hits | AID 463183, 2010;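 active = inhibition of lipid droplet metric at least 50%, with more than 300 cells in each of four replicates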
AML12 cytotox: AML12 hepatocyte cytotoxicity, counter-screen for hepatic lipid droplet formation project, imaging, DAPI nuclear morphology imaging; z-score at 5 µM; shares compounds with Hep lipid drop; AML12 mouse hepatocytes; active compounds read high; cells fed 100 µM oleate overnight; 870 compounds, 3% hits; in the data active = z-score above about 6.3;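 also: compound exposure lasted overnight at 37 °C before fixation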
AML12 tox ATP: AML12 hepatocyte cytotoxicity, confirmation, cytotoxicity control for hepatic lipid droplet formation project, cell-based, single concentration. AML12 mouse hepatocyte viability, ATP luminescence; cells loaded with 100 µM oleic acid. shares compounds with Hep lipid drop. 530 tested, under 10 active. cytotoxicity, % at 50 µM. AID 463219, 2010;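 active = cytotoxicity above 50% in each of four replicates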;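 also: compound exposure lasted overnight at 37 °C before the ATP read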
Each line names hits and unclear results; the compound was inactive in the other large screens (follow-up assays come after a bar, where shown). A selection: hits, their analogues and other compounds. The true share with any hit is near 1.8%.

COc1ccc2nc(N=Nc3ccc(O)c4ccccc34)sc2c1	Hep lipid drop 70.6 (no result: TAG inh) | Hep lipid conf 104.7 | AML12 cytotox inactive
Cc1cc(C)n2nc(C(=O)N/N=C/c3c4ccccc4cc4ccccc34)nc2n1	Hep lipid drop 66 (no result: TAG inh) | Hep lipid conf 103 | AML12 cytotox inactive | AML12 tox ATP inactive
COc1ccc(N=C/C=C2/C=C(c3ccccc3)OC(C)(C)O2)cc1	Hep lipid drop 61.2 (no result: TAG inh) | Hep lipid conf inactive | AML12 cytotox inactive
COc1ccc(/C=C\C(=O)NCc2ccc3[nH]c(C)cc3c2)cc1OC	Hep lipid drop 74 | Hep lipid conf 96 | AML12 cytotox inactive | AML12 tox ATP inactive
CC(OC(=O)CCN1C(=O)C2CC=CCC2C1=O)C(=O)Nc1cccc(Cl)c1 (stereo unspecified)	none (no result: Hep lipid drop)
COc1ccccc1N1CCN(C2CCN(C(=O)c3cccc(F)c3)CC2)CC1	none (no result: TAG inh)
Cc1ccc(-n2c(N)c(C(=O)Nc3c(C)n(C)n(-c4ccccc4)c3=O)c3nc4ccccc4nc32)cc1C	Hep lipid drop 70 (no result: iPSC survival up, Gli-Sufu antag, TAG inh)
C[C@]12c3[nH]c4ccc(Cl)cc4c3CCN1C(=O)[C@@H](CC(=O)NCCC1=CCCCC1)C[C@@H]2C(=O)N1CCOCC1	none (no result: Hep lipid drop, Jurkat NFkB inh)
c1ccc(N=Nc2ccc3cccccc2-3)cc1	TAG inh 96 (no result: Hep lipid drop)
Cc1nc([N+](=O)[O-])cn1CC(O)c1ccc(F)cc1 (stereo unspecified)	none
CCOc1ccc(C2=NNC(c3cccs3)=Nc3ccc(OC)cc32)cc1OCC	Hep lipid drop 55.2 | Hep lipid conf 71.3 | AML12 cytotox inactive | AML12 tox ATP inactive
O=c1[nH]cnc2sc3c(c12)CCN(Cc1ccccc1)C3	Hep lipid drop 54.7 (no result: TAG inh) | Hep lipid conf inactive | AML12 cytotox inactive
Cc1cccc(C(=O)N[C@H](C(=O)Nc2cc(S(=O)(=O)N3CCCCC3)ccc2C)C(C)C)c1	none
O=C(Nc1nc(-c2cccs2)c(-c2cccs2)s1)C1CCCC1	Hep lipid drop 54.5 (no result: Jurkat NFkB inh, TAG inh, 697 NFkB inh) | Hep lipid conf 93.7 | AML12 cytotox inactive
C[C@@H](C(=O)CC(=O)OC(C)(C)C)[C@@H](O)c1c(F)cccc1Cl	none
Cc1nc(NC(=O)c2ccc(OCC(C)C)cc2)sc1Cc1ccc2c(c1)OCO2	Hep lipid drop 62.7 | Hep lipid conf 97.7 | AML12 cytotox inactive | AML12 tox ATP inactive
CC(=O)N1CCc2cc(S(=O)(=O)CCC(=O)Nc3ccccc3F)ccc21	none (no result: TAG inh)
CNC(=O)COC(=O)[C@@H](Nc1ccc(S(=O)(=O)N2CCOCC2)cc1[N+](=O)[O-])C(C)C	none (no result: TAG inh)
COC(=O)C1=C(C)N=c2s/c(=C3\C(=O)Nc4ccccc43)c(=O)n2C1c1ccccc1 (stereo unspecified)	Hep lipid drop 59.9 (no result: iPSC survival up, Gli-Sufu antag, TAG inh) | Hep lipid conf 55.5 | AML12 cytotox inactive | AML12 tox ATP 68.6
Clc1cccc(-c2cc3nc4c(c(N5CCN(c6cnccn6)CC5)n3n2)CCCC4)c1	TAG inh 62
O=C(N/N=C/c1c(O)ccc2ccccc12)c1[nH]ncc1Br	Gli-Sufu antag 67 (no result: TAG inh)
Cc1occc1C(=O)N/N=C/c1ccc(OCc2ccccc2)cc1	Hep lipid drop 60 | Hep lipid conf inactive | AML12 cytotox inactive
O=C(NCc1ccco1)C12CN(Cc3ccccc3)CC1C(c1ccc([N+](=O)[O-])cc1)=NO2 (stereo unspecified)	none (no result: Hep lipid drop)
Cc1cc(/C=N/NC(=O)c2ccoc2C)cc(C)c1O	none (no result: Hep lipid drop, Jurkat NFkB inh, Gli-Sufu antag, 697 NFkB inh)
COc1ccc(CCNC(=O)C2CCCN(S(=O)(=O)c3ccc(F)cc3)C2)cc1OC (stereo unspecified)	none
CCc1cc2c(=O)c(-c3nc4ccccc4n3C)c(C)oc2c(CN2CCOCC2)c1O	Hep lipid drop 50.0 (no result: TAG inh) | Hep lipid conf 88.3 | AML12 cytotox inactive | AML12 tox ATP inactive
COc1ccc2nc(N=NC3=C(O)CC(C)(C)CC3=O)sc2c1	none
Oc1c(CN2CCOCC2)cc(COCc2ccccc2)c2cccnc12	Gli-Sufu antag 61 (no result: Jurkat NFkB inh, TAG inh, 697 NFkB inh)
CCOC(=O)C1=C[C@@H](c2ccccc2)N(S(=O)(=O)c2ccc(C)cc2)[C@H]1c1ccc(F)cc1	none (no result: Hep lipid drop, Jurkat NFkB inh, Gli-Sufu antag, TAG inh, 697 NFkB inh)
C=CCN=C1NN=C(c2cc(C)n(CC=C)c2C)CS1	Gli-Sufu antag 71
CCN1CCN(C(=O)c2sc3nc(C)nc(N4CCC(C)CC4)c3c2C)CC1	none
Cc1cccc(NC(=O)c2nc[nH]c2C(=O)NCC(=O)OC(C)(C)C)c1	Hep lipid drop 52 | Hep lipid conf inactive | AML12 cytotox inactive
COc1ccccc1N1CCN(C(=O)Cn2ncc3c([nH]c4ccccc43)c2=O)CC1	Hep lipid drop 52 (no result: TAG inh) | Hep lipid conf 71 | AML12 cytotox inactive | AML12 tox ATP inactive
COc1ccc(CCNC(=O)C2CC3Cn4c(nc5cc6ccccc6cc54)C3N2C)cc1 (stereo unspecified)	Hep lipid drop 51.3 | Hep lipid conf inactive | AML12 cytotox inactive
Cc1cccc(NC(=O)C2Cc3ccccc3O/C2=N\O)c1 (stereo unspecified)	none (no result: TAG inh)
CCOC(=O)C1=C(C)n2c(s/c(=C3\C(=O)Nc4ccccc43)c2=O)=NC1c1ccc(OC)cc1 (stereo unspecified)	Hep lipid drop 79.7 | Hep lipid conf inactive | AML12 cytotox inactive
CC1CCN(c2c(NCC3CCC(C(=O)NCc4ccc(F)cc4)CC3)c(=O)c2=O)CC1 (stereo unspecified)	none
COc1ccc(N(C(=O)CCl)C(C(=O)NCCc2ccccc2)c2cccs2)cc1 (stereo unspecified)	Gli-Sufu antag 95 (no result: Jurkat NFkB inh, TAG inh, 697 NFkB inh)
Cc1nn2c(nc(N3CCOCC3)c3ccccc32)c1C=C(C#N)C#N	none (no result: TAG inh)
COc1cc(CNC(=O)c2cccc(COc3ccc(Cl)cc3)c2)cc(OC)c1	Hep lipid drop 56.9 (no result: TAG inh) | Hep lipid conf 91.9 | AML12 cytotox inactive | AML12 tox ATP inactive
O=C(CN(Cc1ccccc1)S(=O)(=O)c1ccc(F)cc1)NCc1ccccn1	none (no result: TAG inh)
